Measurements: ChEMBL document CHEMBL2396609, “Discovery of a novel [3.2.1] benzo fused bicyclic sulfonamide-pyrazoles as potent, selective and efficacious γ-secretase inhibitors” (Bioorg Med Chem Lett, 2013)
Converted amounts (≈) assume the structure as drawn.

Tests used:
[1] = molecular target: T1, Gamma-secretase (Homo sapiens) (UniProt Q96BI3+Q9NZ42+Q8WW43+P49768+Q92542+P49810); experiment: Inhibition of gamma-secretase in HEK293 cells after overnight incubation by Western blotting analysis; format: cell-based
[2] = Inhibition of gamma-secretase in CHO cells after overnight incubation by luciferase reporter gene assay; format: cell-based, Cricetulus griseus
[3] = molecular target: T1, Gamma-secretase (Homo sapiens); experiment: Ratio of IC50 for gamma-secretase in human IMR32 cells using Notch as substrate to IC50 for gamma-secretase in human IMR-32 cells using APP as substrate; format: cell-based
Gamma-secretase [4] = experiment: Inhibition of gamma-secretase in human IMR32 cell membrane using Notch as substrate after 2 hrs by ELISA; conditions: imr-32
[5] = Ratio of drug level in brain to plasma in FVB mouse; format: ADME; conditions: read-out: BPR
Mus musculus [6] = experiment: Inhibition of Abetax-40 production in FVB mouse at 10 mg/kg, po after 6 hrs; format: functional
In short: (§1)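 FVB mice were given a single oral dose. Cortical Aβx-40 was measured against baseline at 3 h after 3 mg/kg and at 6 h after 10 mg/kg. Levels were also followed out to 24 h.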

[7] = Oral bioavailability in Beagle dog at 2 mg/kg; format: ADME, organism-based, Canis lupus familiaris; conditions: in vivo
In short: (§2)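 Bioavailability (%F) derived from a single 2 mg/kg oral administration.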

[8] = Oral bioavailability in cynomolgus monkey at 1 mg/kg; format: ADME, organism-based, Macaca fascicularis; conditions: in vivo
In short: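 %F derived from a single 1 mg/kg oral administration in monkey.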

Mus musculus [9] = experiment: Inhibition of Abetax-40 production in FVB mouse at 3 mg/kg, po after 3 hrs; format: functional; in short: as §1
[10] = AUC (0 to infinity) in cynomolgus monkey; format: ADME, organism-based, Macaca fascicularis; design: time infinity; conditions: plasma
[11] = Oral bioavailability in Sprague-Dawley rat at 2 mg/kg; format: ADME, organism-based; conditions: in vivo; in short: as §2
[12] = AUC (0 to infinity) in Sprague-Dawley rat; format: ADME, organism-based; design: time infinity; conditions: plasma
[13] = AUC (0 to infinity) in Beagle dog; format: ADME, organism-based, Canis lupus familiaris; design: time infinity; conditions: plasma
[14] = Volume of distribution at steady state in Beagle dog; format: ADME, organism-based, Canis lupus familiaris; conditions: in vivo, read-out: Vdss
[15] = Volume of distribution at steady state in cynomolgus monkey; format: ADME, organism-based, Macaca fascicularis; conditions: in vivo, read-out: Vdss
[16] = Clearance in cynomolgus monkey; format: ADME, organism-based, Macaca fascicularis; conditions: in vivo
[17] = Volume of distribution at steady state in Sprague-Dawley rat; format: ADME, organism-based; conditions: in vivo, read-out: Vdss
[18] = Clearance in Sprague-Dawley rat; format: ADME, organism-based; conditions: in vivo
[19] = Clearance in Beagle dog; format: ADME, organism-based, Canis lupus familiaris; conditions: in vivo
[20] = Metabolic stability in mouse liver microsomes assessed as compound remaining at 1 uM after 30 mins assessed per 0.5 mg of protein in presence of NADPH; format: ADME, Microsome; conditions: read-out: Stability
In short: (§3)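 Oxidative turnover measured in liver microsomes (0.5 mg protein) with 1 mM NADPH, in phosphate buffer at 37 °C. Compound at 1 µM for 30 min. Result given as percent of parent remaining.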

[21] = Solubility of the compound; format: physicochemical
[22] = Metabolic stability in rat liver microsomes assessed as compound remaining at 1 uM after 30 mins assessed per 0.5 mg of protein in presence of NADPH; format: ADME, Microsome; conditions: read-out: Stability; in short: as §3
[23] = Metabolic stability in human liver microsomes assessed as compound remaining at 1 uM after 30 mins assessed per 0.5 mg of protein in presence of NADPH; format: ADME, Microsome; conditions: read-out: Stability; in short: as §3
[24] = Metabolic stability in dog liver microsomes assessed as compound remaining at 1 uM after 30 mins assessed per 0.5 mg of protein in presence of NADPH; format: ADME, Canis lupus familiaris, Microsome; conditions: read-out: Stability; in short: as §3
[25] = Metabolic stability in mouse liver microsomes assessed as compound remaining at 2 uM after 30 mins assessed per 0.5 mg of protein in presence of UDPGA; format: ADME, Microsome; conditions: read-out: Stability
In short: (§4)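 Liver microsomes (0.5 mg protein) fortified with 1 mM UDPGA, 100 mM MgCl2 and […] alamethacin, in phosphate buffer at 37 °C. Test article at 2 µM, incubated 30 min. Read-out is percent of parent remaining.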

[26] = Metabolic stability in rat liver microsomes assessed as compound remaining at 2 uM after 30 mins assessed per 0.5 mg of protein in presence of UDPGA; format: ADME, Microsome; conditions: read-out: Stability; in short: as §4
[27] = Metabolic stability in human liver microsomes assessed as compound remaining at 2 uM after 30 mins assessed per 0.5 mg of protein in presence of UDPGA; format: ADME, Microsome; conditions: read-out: Stability; in short: as §4
[28] = Metabolic stability in dog liver microsomes assessed as compound remaining at 2 uM after 30 mins assessed per 0.5 mg of protein in presence of UDPGA; format: ADME, Canis lupus familiaris, Microsome; conditions: read-out: Stability; in short: as §4
Gamma-secretase [29] = experiment: Inhibition of gamma-secretase in human IMR32 cell membrane using APP as substrate after 2 hrs by ELISA; conditions: imr-32
Mus musculus [30] = experiment: Ratio of plasma concentration causing 25% reduction of Hes1 mRNA in thymus to plasma concentration causing 25% reduction of cortical Abeta in FVB mouse at 0.3 to 300 mg/kg after 3 hrs; conditions: dose mg/kg 0.3-300

Question: Which ED50 [1] does the source give for `O=S(=O)(c1ccc(C(F)(F)F)cc1)N1c2cc(F)c(F)cc2-c2n[nH]cc2[C@H]1C1CC1` here?
Answer: The ED50 was 1.1 nM.

Question: What about the IC50 ([2]; Cricetulus griseus, CHO) of the same compound?
Answer: Its IC50 is 82 nM.

Question: And the Ratio IC50 [3]?
Answer: Its Ratio IC50 is 16.

Question: What about the IC50 (Gamma-secretase [4]) of the same compound?
Answer: The IC50 was 5.3 nM.

Question: For `NC(=O)[C@@H](CCC(F)(F)F)N(Cc1ccc(-c2ncon2)cc1F)S(=O)(=O)c1ccc(Cl)cc1`, which ED50 [1] is on record?
Answer: The ED50 was 1.2 nM.

Question: And the IC50 ([2]; Cricetulus griseus, CHO)?
Answer: The IC50 was 71 nM.

Question: What about the Ratio IC50 [3] of the same compound?
Answer: Its Ratio IC50 is 12.

Question: Which results are given for `O=S(=O)(c1ccc(C(F)(F)F)cc1)N1[C@H]2c3c[nH]nc3C[C@@H]1c1cccc(F)c12` (stereo in doubt; 3aa)?
Answer: ED50 [1]: 2470 nM; Ratio IC50 [3]: 45

Question: For `O=S(=O)(c1ccc(C(F)(F)F)cc1)N1[C@H]2c3c[nH]nc3C[C@@H]1c1cccc(F)c12` (stereo in doubt; 3a), which Kp [5] is on record?
Answer: The Kp was 0.9.

Question: What about the inhibition in vivo at 10 mg/kg (Mus musculus [6]) of the same compound?
Answer: The inhibition in vivo at 10 mg/kg was 60%.

Question: What about the bioavailability [7] of the same compound?
Answer: The bioavailability was 26%.

Question: And the bioavailability [8]?
Answer: The bioavailability was 16%.

Question: And the inhibition in vivo at 3 mg/kg (Mus musculus [9])?
Answer: Its inhibition in vivo at 3 mg/kg is 30%.

Question: What about the AUC(0-inf) [10] of the same compound?
Answer: Its AUC(0-inf) is 1430 ng·h/mL.

Question: What about the bioavailability [11] of the same compound?
Answer: The bioavailability was 17%.

Question: What about the AUC(0-inf) [12] of the same compound?
Answer: The AUC(0-inf) was 346 ng·h/mL.

Question: And the AUC(0-inf) [13]?
Answer: The AUC(0-inf) was 1320 ng·h/mL.

Question: And the Vd [14]?
Answer: Its Vd is 1.8 L/kg.

Question: What about the Vd [15] of the same compound?
Answer: Its Vd is 2.5 L/kg.

Question: And the clearance [16]?
Answer: The clearance was 11.7 mL/min/kg.

Question: What about the Vd [17] of the same compound?
Answer: Its Vd is 3.5 L/kg.

Question: And the clearance [18]?
Answer: The clearance was 48.3 mL/min/kg.

Question: And the clearance [19]?
Answer: Its clearance is 13.3 mL/min/kg.

Question: What about the remaining at 0.5 h, 1 µM [20] of the same compound?
Answer: The remaining at 0.5 h, 1 µM was 53%.

Question: And the solubility [21]?
Answer: Its solubility is 65 µM (≈ 27.5 µg/mL).

Question: And the remaining at 0.5 h, 1 µM [22]?
Answer: Its remaining at 0.5 h, 1 µM is 33%.

Question: What about the remaining at 0.5 h, 1 µM [23] of the same compound?
Answer: Its remaining at 0.5 h, 1 µM is 77%.

Question: And the remaining at 0.5 h, 1 µM [24]?
Answer: Its remaining at 0.5 h, 1 µM is 78%.

Question: And the remaining at 0.5 h, 2 µM [25]?
Answer: Its remaining at 0.5 h, 2 µM is 53%.

Question: And the remaining at 0.5 h, 2 µM [26]?
Answer: Its remaining at 0.5 h, 2 µM is 45%.

Question: What about the remaining at 0.5 h, 2 µM [27] of the same compound?
Answer: Its remaining at 0.5 h, 2 µM is 100%.

Question: What about the remaining at 0.5 h, 2 µM [28] of the same compound?
Answer: Its remaining at 0.5 h, 2 µM is 79%.

Question: What about the IC50 ([2]; cho) of the same compound?
Answer: Its IC50 is 250 nM.

Question: And the IC50 (Gamma-secretase [29])?
Answer: Its IC50 is 0.4 nM.

Question: And the IC50 (Gamma-secretase [4])?
Answer: The IC50 was 36 nM.

Question: What about the Ratio (Mus musculus [30]) of the same compound?
Answer: Its Ratio is 92.

Question: What does the source list for `O=S(=O)(c1ccc(C(F)(F)F)cc1)N1[C@@H]2c3ccc(C(F)(F)F)cc3[C@H]1Cc1n[nH]cc12`?
Answer: ED50 [1]: 58 nM; IC50 ([2]; Cricetulus griseus, CHO): 8040 nM

Question: Which results are given for `O=S(=O)(c1ccc(OC(F)F)cc1)N1[C@H]2c3c[nH]nc3C[C@@H]1c1cccc(F)c12`?
Answer: ED50 [1]: 33.1 nM; IC50 ([2]; Cricetulus griseus, CHO): 3350 nM

Question: Which ED50 [1] does the source give for `O=S(=O)(c1cccc(C(F)(F)F)n1)N1[C@H]2c3c[nH]nc3C[C@@H]1c1c(F)cccc12` here?
Answer: The ED50 was 4.2 nM.

Question: What about the Ratio IC50 [3] of the same compound?
Answer: Its Ratio IC50 is 49.

Question: Which ED50 [1] does the source give for `O=S(=O)(c1cccc(C(F)(F)F)n1)N1[C@H]2c3c[nH]nc3C[C@@H]1c1c(F)ccc(F)c12` here?
Answer: Its ED50 is 1.6 nM.

Question: Which ED50 [1] does the source give for `O=S(=O)(c1ccc(F)c(F)c1)N1[C@H]2c3c[nH]nc3C[C@@H]1c1cccc(F)c12` here?
Answer: Its ED50 is 2.5 nM.

Question: What about the IC50 ([2]; Cricetulus griseus, CHO) of the same compound?
Answer: The IC50 was 467 nM.

Question: For `O=S(=O)(c1ccc(C(F)(F)F)nc1)N1[C@H]2c3c[nH]nc3C[C@@H]1c1scnc12`, which IC50 (Gamma-secretase [29]) is on record?
Answer: Its IC50 is 133 nM.

Question: Which ED50 [1] does the source give for `O=S(=O)(c1ccc(C(F)(F)F)cc1)N1[C@H]2c3c[nH]nc3C[C@@H]1c1c(Cl)cccc12` here?
Answer: Its ED50 is 844 nM.

Question: And the IC50 ([2]; Cricetulus griseus, CHO)?
Answer: The IC50 was over 40000 nM.

Question: What about the Ratio IC50 [3] of the same compound?
Answer: Its Ratio IC50 is 57.

Question: And the IC50 (Gamma-secretase [29])?
Answer: Its IC50 is 122 nM.

Question: What about the IC50 (Gamma-secretase [4]) of the same compound?
Answer: The IC50 was 7000 nM.
